≈ marks a conversion by molar mass, not a printed value. Calls of active or inactive are those of the source. The calls are words filed in the database; no cut-off is given here.
Legend:
Plasmodium falciparum [1] = assay: Antimalarial activity against schizont stage of chloroquine-sensitive Plasmodium falciparum 3D7 assessed as reduction in parasitemia at 10 ug/ml after more than 40 hrs by Giemsa staining-based light microscopy; type: functional; parameters: scale not given: the % may be the effect or the level left
Procedure, shortened: (§1)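 Ring stages (5% D-sorbitol synchronized) of 3D7 were grown in RPMI with 10% FBS, gentamycin and Fungizone at 37 °C under CO2. They were exposed in duplicate to compound (DMSO stock, 5 mg/mL) at 2, 10 and 50 μg/mL, with 3% cell suspension and 1% parasitized cells, for >40 h. Giemsa-stained thin smears were counted for schizonts. MIC is the lowest concentration giving 100% inhibition of schizont maturation.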

Plasmodium falciparum [2] = assay: Antimalarial activity against schizont stage of chloroquine-sensitive Plasmodium falciparum 3D7 after more than 40 hrs by Giemsa staining-based light microscopic analysis; type: functional; settings: 3D7, 40 h; procedure, shortened: as §1
[3] = Selectivity index, ratio of CC50 for african green monkey Vero C1008 cells to IC50 for Plasmodium falciparum K1; type: functional
Procedure, shortened: (§2)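 SI = CC50 (Vero, 72 h MTT) / IC50. IC50 comes from a 72 h SYBR Green I fluorescence assay: seven 2-fold dilutions in duplicate, 2% cell suspension at 0.8% parasitemia, and Logit regression of the dose-response.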

Plasmodium falciparum [4] = assay: Resistance ratio of IC5O for Plasmodium falciparum K1 to IC50 for Plasmodium falciparum 3D7; type: functional
Procedure, shortened: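 Ratio of K1 IC50 to 3D7 IC50. Both come from the 72 h SYBR Green I fluorescence assay: seven 2-fold dilutions in duplicate, 0.8% parasitemia, IC50 by logit regression.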

Plasmodium yoelii [5] = assay: Antimalarial activity against chloroquine-resistant Plasmodium yoelii N-67 infected in Swiss mouse assessed as reduction in parasitemia at 3 mg/kg/day, im administered for 3 days measured on day 4 relative to control; type: functional; parameters: scale not given: the % may be the effect or the level left; settings: route intramuscular
[6] = Cytotoxicity against african green monkey Vero C1008 cells after 72 hrs by MTT assay; type: cell-based; settings: chlorocebus sabaeus
Procedure, shortened: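 Vero (C1008) cells were incubated with dilutions of compound for 72 h and read by MTT. CC50 was obtained by nonlinear regression.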

Plasmodium yoelii [7] = assay: Antimalarial activity against chloroquine-resistant Plasmodium yoelii N-67 infected in Swiss mouse assessed as mean survival time at 3 mg/kg/day, im administered for 3 days (reference value: 9.20 +/- 0.44 days); type: functional; settings: route intramuscular
Plasmodium falciparum [8] = assay: Antimalarial activity against schizont stage of chloroquine-sensitive Plasmodium falciparum 3D7 after 72 hrs by SYBR Green I-based fluorescence assay; type: functional, organism-based; settings: 3D7, 72 h
Procedure, shortened: (§3)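 Parasites cultured in RPMI with 10% FBS, gentamycin and Fungizone (pH 7.2) at 37 °C in CO2. Compounds from DMSO stock (5 mg/mL). Seven 2-fold serial dilutions, duplicate wells. Cells added at 2% hematocrit, 0.8% parasitemia; uninfected-cell wells kept as background. After 72 h, lysis buffer with SYBR Green I, 1 h at 37 °C, fluorescence read. IC50 by logit regression of dose-response.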

[9] = Selectivity index, ratio of CC50 for african green monkey Vero C1008 cells to IC50 for Plasmodium falciparum 3D7; type: functional; procedure, shortened: as §2
Plasmodium falciparum [10] = assay: Antimalarial activity against schizont stage of chloroquine-sensitive Plasmodium falciparum 3D7 assessed as reduction in parasitemia at 2 to 10 ug/ml after more than 40 hrs by Giemsa staining-based light microscopy; type: functional; parameters: scale not given: the % may be the effect or the level left; procedure, shortened: as §1
Plasmodium falciparum [11] = assay: Inhibition of Plasmodium falciparum recombinant Falcipain-3 using Z-LR-AMC as substrate at low concentration after 30 mins by microplate reader analysis
Plasmodium falciparum [12] = assay: Activation of Plasmodium falciparum recombinant Falcipain-3 using Z-LR-AMC as substrate at high concentration after 30 mins by microplate reader analysis
Plasmodium falciparum [13] = assay: Antimalarial activity against chloroquine-resistant Plasmodium falciparum K1 after 72 hrs by SYBR Green I-based fluorescence assay; type: functional, organism-based; settings: K1, 72 h; procedure, shortened: as §3
Plasmodium yoelii [14] = assay: Antimalarial activity against chloroquine-resistant Plasmodium yoelii N-67 infected in Swiss mouse assessed as reduction in parasitemia at 50 mg/kg/day, ip administered for 3 days measured on day 4 relative to control; type: functional; parameters: scale not given: the % may be the effect or the level left; settings: route intraperitoneal
[15] = Inhibition of Plasmodium falciparum recombinant Falcipain-2 using Z-LR-AMC as substrate after 30 mins by microplate reader analysis
Plasmodium yoelii [16] = assay: Antimalarial activity against chloroquine-resistant Plasmodium yoelii N-67 infected in Swiss mouse assessed as mean survival time of host at 50 mg/kg/day, ip administered for 3 days (reference value: 9.20 +/- 0.44 days); type: functional; settings: route intraperitoneal
Plasmodium falciparum [17] = assay: Antimalarial activity against Plasmodium falciparum; type: functional

**Q.** With `CC1(C)CCc2cc(C(=O)/C=C/c3cccc([N+](=O)[O-])c3)c(O)cc2O1` as the compound, how does the Activity (Plasmodium falciparum [1]) read?
**A.** <100%

**Q.** And the MIC (Plasmodium falciparum [2])?
**A.** > 28.2 µM

**Q.** What does the source list for `CC1(C)CCc2cc(C(=O)/C=C/c3ccc(F)c(F)c3)c(O)cc2O1`?
**A.** Activity (Plasmodium falciparum [1]): <100%; MIC (Plasmodium falciparum [2]): > 29.1 µM

**Q.** For `CCO[C@H]1O[C@@H]2O[C@@]3(C)CC[C@H]4[C@H](C)CC[C@@H]([C@H]1C)[C@@]24OO3` [ARTEMOTIL], which “Ratio CC50/IC50” value [3] is on record?
**A.** 124857

**Q.** What about the “Ratio IC50” value (Plasmodium falciparum [4]) of the same compound?
**A.** 0.79

**Q.** What about the Activity (Plasmodium yoelii [5]) of the same compound?
**A.** 100%

**Q.** What about the CC50 at 72 h [6] of the same compound?
**A.** 136 µM

**Q.** And the MST (Plasmodium yoelii [7])?
**A.** >28 days

**Q.** And the IC50 (Plasmodium falciparum [8])?
**A.** 0.00137 µM

**Q.** What about the “Ratio CC50/IC50” value [9] of the same compound?
**A.** 98720

**Q.** What does the source list for `CC1(C)CCc2cc(C(=O)/C=C/c3ccc(Cl)c(Cl)c3)c(O)cc2O1`?
**A.** Activity (Plasmodium falciparum [1]): <100%; MIC (Plasmodium falciparum [2]): > 26.6 µM

**Q.** What does the source list for `CC1(C)CCc2cc(C(=O)/C=C/c3ccccn3)c(O)cc2O1`?
**A.** MIC (Plasmodium falciparum [2]): > 32.4 µM; Activity (Plasmodium falciparum [10]): <100%

**Q.** Which “Ratio CC50/IC50” value [3] does the source give for `CC(C)=CCCC1(C)C=Cc2c(ccc(C(=O)/C=C/c3ccc(O)c(C=O)c3)c2O)O1` (stereo not given) here?
**A.** 9

**Q.** What about the MIC (Plasmodium falciparum [2]) of the same compound?
**A.** 0.59 µM (≈ 0.247 µg/mL)

**Q.** And the “Ratio IC50” value (Plasmodium falciparum [4])?
**A.** 8.7

**Q.** What about the inhibition (Plasmodium falciparum [11]) of the same compound?
**A.** Active

**Q.** And the Activity (Plasmodium falciparum [12])?
**A.** Active

**Q.** What about the CC50 at 72 h [6] of the same compound?
**A.** 9.9 µM

**Q.** What about the IC50 (Plasmodium falciparum [13]) of the same compound?
**A.** 1.09 µM

**Q.** And the Activity (Plasmodium yoelii [14])?
**A.** 89%

**Q.** And the IC50 [15]?
**A.** 5.5 µM

**Q.** And the IC50 (Plasmodium falciparum [8])?
**A.** 0.125 µM

**Q.** What about the “Ratio CC50/IC50” value [9] of the same compound?
**A.** 79

**Q.** And the MST (Plasmodium yoelii [16])?
**A.** 12.33 days

**Q.** What does the source list for `CC1(C)CCc2cc(C(=O)/C=C/c3ccc([N+](=O)[O-])cc3)c(O)cc2O1`?
**A.** Activity (Plasmodium falciparum [1]): <100%; MIC (Plasmodium falciparum [2]): > 28.3 µM

**Q.** Which MIC (Plasmodium falciparum [17]) does the source give for `CC(C)=CCC1=C/C(=C(O)\C=C\c2ccc(O)cc2)C(=O)C(CC=C(C)C)(CC=C(C)C)C1=O` [MUNCHIWARIN] here?
**A.** 4.34 µM (≈ 2 µg/mL)

— ChEMBL document CHEMBL2331228, “Synthesis and insight into the structure-activity relationships of chalcones as antimalarial agents” (J Med Chem, 2013)
